In brackets after ≈: the same amount, converted by molar mass. Activity calls are given as the source filed them. The rule behind the calls is not given here.
Legend:
Enterococcus faecalis = experiment: Antibiotic activity against cytolysin-positive Enterococcus faecalis MMH594 infected in intestine of Caenorhabditis elegans glp-4(bn2ts);sek-1(km4) mutant infection model assessed as nematode survival at 50 to 100 ug/mL after 168 hrs by liquid infection assay; assay type: functional, organism-based
In short: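 C. elegans glp-4(bn2ts);sek-1(km4) synchronized L4 to young adult worms, fed E. coli OP50, infected on E. faecalis MMH594 lawn, then moved to liquid medium (19% BHI, 80% M9, 80 μg mL-1 kanamycin, 1% DMSO) with compound at 100 and 50 μg mL-1 final. Survival scored at 3, 48, 120, 168 h. Ampicillin positive control.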

Pyricularia grisea = experiment: Antimicrobial activity against Magnaporthe grisea mycelia assessed as growth inhibition; assay type: functional
Globisporangium ultimum = experiment: Antimicrobial activity against Pythium ultimum mycelia assessed as growth inhibition; assay type: functional

| SMILES | Activity (Enterococcus faecalis) | MIC (Pyricularia grisea) [µg/mL] | MIC (Globisporangium ultimum) [µg/mL] |
| --- | --- | --- | --- |
| CC[C@H](C)/C=C/C1=CC2=C(Cl)C(=O)[C@@]3(C)OC(=O)C(C(=O)[C@@H](C)[C@H](C)O)=C3C2=CO1 | inactive | – | – |
| CC[C@H](C)/C=C/C1=CC2=C(Cl)C(=O)[C@@]3(C)OC(=O)[C@@H](C(=O)[C@@H](C)[C@H](C)O)[C@H]3C2=CO1 | inactive | – | – |
| CC[C@H](C)/C=C/C1=CC2=C(Cl)C(=O)[C@@]3(C)OC(=O)C(C(=O)[C@H](C)CC)=C3C2=CO1 | inactive | – | – |
| CC(O)C(C)C1(O)O[C@]2(C)C(=O)C(Cl)=C3C=C(/C=C/[C@@H](C)[C@@H](C)O)OC=C3[C@@H]2[C@@H]1C(=O)O (stereo partly specified) | inactive | – | – |
| CC[C@H](C)/C=C/C1=CC2=CC(=O)[C@@]3(C)OC(=O)C(C(=O)[C@@H](C)[C@@H](C)O)=C3C2=CO1 | inactive | – | – |
| CC[C@H](C)/C=C/C1=CC2=C(Cl)C(=O)[C@@]3(C)OC(=O)C(C(=O)[C@@H](C)[C@@H](C)O)=C3C2=CO1 [CHAETOVIRIDIN A] | inactive | 1.23 (≈ 2.84 µM) | 33.3 (≈ 76.9 µM) |
| C[C@H](O)[C@H](C)C(=O)[C@@H]1C(=O)O[C@]2(C)C(=O)C(Cl)=C3C=C(/C=C/[C@@H](C)[C@@H](C)O)OC=C3[C@H]12 | inactive | – | – |
| CC[C@H](C)/C=C/C1=CC2=C(Cl)C(=O)[C@@]3(C)OC(=O)C(C(=O)[C@H](C)[C@@H](C)O)=C3C2=CO1 | inactive | – | – |
| CC[C@H](C)/C=C/C1=CC2=C(Cl)C(=O)[C@@]3(C)OC(O)(C(C)C(C)O)[C@@H](C(=O)O)[C@H]3C2=CO1 (stereo partly specified) [CHAETOVIRIDIN B] | inactive | 1.23 (≈ 2.72 µM) | 33.3 (≈ 73.5 µM) |
| CC[C@H](C)/C=C/C1=CC2=C(Cl)C(=O)[C@@]3(C)OC(=O)C4=C(C(C)C(C)O)OC(O1)C2(O)C43O (stereo partly specified) | inactive | – | – |
| C/C=C(\C)C(=O)C1=C2C3=COC(/C=C/[C@@H](C)CC)=CC3=C(Cl)C(=O)[C@@]2(C)OC1=O | inactive | – | – |
| C/C=C(\C)C(=O)[C@@H]1C(=O)O[C@]2(C)C(=O)C(Cl)=C3C=C(/C=C/[C@@H](C)CC)OC=C3[C@H]12 | inactive | – | – |

Source: ChEMBL document CHEMBL1799936, “Azaphilones from the endophyte Chaetomium globosum” (2011)
